Data set [1] deals with SK-N-SH. As to the kind of experiment: Induction of neurite outgrowth in human SK-N-SH cells at 100 uM after 5 days relative to control. Format: functional. The procedure, abridged: (§1)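 SK-N-SH cells were plated at 4.7 × 10^4 cell/mL in gridded 60 mm dishes. Compound was added once at the start of culture, with 0.1% DMSO vehicle as control. After 5 days, 100-300 cells in four 650 × 430 µm areas were scored for the percentage bearing neurites longer than 50 µm, expressed as % of control. Values are mean ± sem of eight sights; Student's t-test, P < 0.05.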

Data set [2] concerns SK-N-SH. As to the kind of experiment: Induction of neurite outgrowth in human SK-N-SH cells at 10 uM after 5 days relative to control. Format: functional. In outline:
as §1

The subject of data set [3] is SK-N-SH. As to the kind of experiment: Cytotoxicity against human SK-N-SH cells at 100 uM. It is filed as cell-based.
The subject of data set [4] is SK-N-SH. As to the kind of experiment: Effect on neurite outgrowth activity in human SK-N-SH cells assessed as increase in number of vericosites at 100 uM after 5 days. It is filed as functional. In outline: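 Human SK-N-SH cells plated at 4.7 × 10^4 cell/mL in gridded 60 mm dishes. Compound added once at culture start at 100 µM; vehicle 0.1% DMSO. Cells examined after 5 days in four areas (650 × 430 µm). Varicosity number counted per cell, 40 cells per value, mean ± sem. Compared with control by Student's t-test, P < 0.05.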

On to `CC(C)(O)[C@@H]1CC[C@@](C)([C@H]2CC[C@]3(C)[C@@H]2[C@H](O)C[C@@H]2[C@@]4(C)CC[C@H](O)C(C)(C)[C@@H]4[C@@H](O[C@@H]4O[C@H](CO)[C@@H](O)[C@H](O)[C@H]4O)C[C@]23C)O1`, for which the Activity in the data set with SK-N-SH [1] was determined as 91.4%.
The same measure, in the same setting: the value for `CC(C)(O)[C@@H]1CC[C@@](C)([C@H]2CC[C@]3(C)[C@@H]2[C@H](O)C[C@@H]2[C@@]4(C)CC[C@H](O)C(C)(C)[C@@H]4[C@@H](O[C@@H]4O[C@H](CO[C@H]5O[C@H](CO)[C@@H](O)[C@H](O)[C@H]5O)[C@@H](O)[C@H](O)[C@H]4O[C@@H]4OC[C@@H](O)[C@H](O)[C@H]4O)C[C@]23C)O1` was 104.1%.
With `C[C@@H]1O[C@@H](O[C@H]2[C@H](O[C@H]3C[C@]4(C)[C@H](C[C@@H](O)[C@@H]5[C@@H]([C@]6(C)CC[C@@H](C(C)(C)O)O6)CC[C@]54C)[C@@]4(C)CC[C@H](O)C(C)(C)[C@H]34)O[C@H](CO)[C@@H](O)[C@@H]2O)[C@H](O)[C@H](O)[C@H]1O`, the figures for the Activity in the data set with SK-N-SH [2] and in the data set with SK-N-SH [3] were 103% and “Toxic”, respectively.
`CC(C)=CCC[C@](C)(O[C@@H]1O[C@H](CO)[C@@H](O)[C@H](O)[C@H]1O)[C@H]1CC[C@]2(C)[C@@H]1[C@H](O)C[C@@H]1[C@@]3(C)CC[C@H](O)C(C)(C)[C@@H]3[C@@H](O[C@@H]3O[C@H](CO)[C@@H](O)[C@H](O)[C@H]3O[C@@H]3O[C@H](CO)[C@@H](O)[C@H](O)[C@H]3O)C[C@]12C` came in with an Activity in the data set with SK-N-SH [1] of 96.6%.
Still for that read-out and setting: to `CC(=O)OC[C@H]1O[C@@H](O[C@H]2C[C@]3(C)[C@H](C[C@@H](O)[C@@H]4[C@@H]([C@]5(C)CC[C@@H](C(C)(C)O)O5)CC[C@]43C)[C@@]3(C)CC[C@H](O)C(C)(C)[C@H]23)[C@H](O[C@@H]2OC[C@@H](O)[C@H](O)[C@H]2O)[C@@H](O)[C@@H]1O` [GINSENOSIDE R2] belongs 97%.
As for `CC(C)=CCC[C@](C)(O[C@@H]1O[C@H](CO[C@@H]2O[C@H](CO)[C@@H](O)[C@H](O)[C@H]2O)[C@@H](O)[C@H](O)[C@H]1O)[C@H]1CC[C@]2(C)[C@@H]1[C@H](O)C[C@@H]1[C@@]3(C)CC[C@H](O[C@@H]4O[C@H](CO)[C@@H](O)[C@H](O)[C@H]4O[C@@H]4O[C@H](CO)[C@@H](O)[C@H](O)[C@H]4O)C(C)(C)[C@@H]3CC[C@]12C` [GINSENOSIDE RB1], the Activity in the data set with SK-N-SH [1] turned out to be 178%; with SK-N-SH [4], 0.93.
Regarding `CC(C)=CCC[C@](C)(O[C@@H]1O[C@H](CO[C@@H]2OC[C@@H](O)[C@H](O)[C@H]2O)[C@@H](O)[C@H](O)[C@H]1O)[C@H]1CC[C@]2(C)[C@@H]1[C@H](O)C[C@@H]1[C@@]3(C)CC[C@H](O[C@@H]4O[C@H](CO)[C@@H](O)[C@H](O)[C@H]4O[C@@H]4O[C@H](CO)[C@@H](O)[C@H](O)[C@H]4O)C(C)(C)[C@@H]3CC[C@]12C` [GINSENOSIDE RB3], the Activity was 228% in the data set with SK-N-SH [1] and 0.8 in the data set with SK-N-SH [4].
`CC(C)=CCC[C@](C)(O[C@@H]1O[C@H](CO)[C@@H](O)[C@H](O)[C@H]1O)[C@H]1CC[C@]2(C)[C@@H]1[C@H](O)C[C@@H]1[C@@]3(C)CC[C@H](O)C(C)(C)[C@@H]3[C@@H](O[C@@H]3O[C@H](CO)[C@@H](O)[C@H](O)[C@H]3O[C@@H]3O[C@@H](C)[C@H](O)[C@@H](O)[C@H]3O)C[C@]12C` [GINSENOSIDE RE] gave an Activity with SK-N-SH [1] of 83.5%.
As to `CC(C)=CCC[C@](C)(O[C@@H]1O[C@H](CO)[C@@H](O)[C@H](O)[C@H]1O)[C@H]1CC[C@]2(C)[C@@H]1[C@H](O)C[C@@H]1[C@@]3(C)CC[C@H](O)C(C)(C)[C@@H]3[C@@H](O[C@@H]3O[C@H](CO)[C@@H](O)[C@H](O)[C@H]3O)C[C@]12C` [GINSENOSIDE RG1], the Activity in the data set with SK-N-SH [1] worked out at 107.3%.
Same read-out and setting: the value for `CC(C)(O)[C@@H]1CC[C@@](C)([C@H]2CC[C@]3(C)[C@@H]2[C@H](O)C[C@@H]2[C@@]4(C)CC[C@H](O)C(C)(C)[C@@H]4[C@@H](O[C@@H]4O[C@H](CO)[C@@H](O)[C@H](O)[C@H]4O[C@@H]4OC[C@@H](O)[C@H](O)[C@H]4O)C[C@]23C)O1` [MAJONOSIDE R2] was 109.6%.
Regarding `CC(C)=CCC[C@](C)(O[C@@H]1O[C@H](CO[C@@H]2O[C@H](CO)[C@@H](O)[C@H](O)[C@H]2O)[C@@H](O)[C@H](O)[C@H]1O)[C@H]1CC[C@]2(C)[C@@H]1[C@H](O)C[C@@H]1[C@@]3(C)CC[C@H](O[C@@H]4O[C@H](CO)[C@@H](O)[C@H](O)[C@H]4O[C@@H]4O[C@H](CO)[C@@H](O)[C@H](O)[C@H]4O[C@@H]4OC[C@@H](O)[C@H](O)[C@H]4O)C(C)(C)[C@@H]3CC[C@]12C` [NOTOGINSENOSIDE FA], the Activity was 147% in the data set with SK-N-SH [1] and 0.53 with SK-N-SH [4].
`CC(C)=CCC[C@](C)(O[C@@H]1O[C@H](CO)[C@@H](O)[C@H](O)[C@H]1O)[C@H]1CC[C@]2(C)[C@@H]1[C@H](O)C[C@@H]1[C@@]3(C)CC[C@H](O)C(C)(C)[C@@H]3[C@@H](O[C@@H]3O[C@H](CO)[C@@H](O)[C@H](O)[C@H]3O[C@@H]3OC[C@@H](O)[C@H](O)[C@H]3O)C[C@]12C` [NOTOGINSENOSIDE R1] gave an Activity with SK-N-SH [1] of 84.6%.
Still for that read-out and setting: the value for `CC(=O)OC[C@H]1O[C@@H](O[C@H]2C[C@]3(C)[C@H](C[C@@H](O)[C@@H]4[C@@H]([C@]5(C)CC[C@@H](C(C)(C)O)O5)CC[C@]43C)[C@@]3(C)CC[C@H](O)C(C)(C)[C@H]23)[C@H](O[C@@H]2O[C@H](C)[C@@H](O)[C@H](O)[C@@H]2O)[C@@H](O)[C@@H]1O` [VINA-GINSENOSIDE R1] was 82.2%.
